Converted amounts (≈) assume the structure as drawn.

The nature of this experiment: Inhibition of bovine thymus p56LCK-catalyzed phosphorylation of angiotensin 1 by SDS-PAGE. Details: species or system Bos taurus. The procedure, abridged:
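p56lck partially purified from bovine thymus (DEAE-cellulose, heparin-agarose, butyl-agarose chromatography). Substrate angiotensin I 1.2 mM with [γ-32P]ATP 50 μM. Reactions held 8% DMSO as inhibitor carrier; DMSO-only controls. Inhibitors tested at seven concentrations, 0.8 to 800 μg/ml. IC50 read graphically as half-maximal inhibition relative to DMSO controls.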
`COc1cc(-c2cc(=O)c3ccc(O)cc3o2)cc(OC)c1OC` showed an IC50 above 800 µg/mL.

The compound `COc1ccc2c(=O)cc(-c3cc(OC)c(OC)c(OC)c3)oc2c1` returned an IC50 above 800 µg/mL.

Regarding `O=c1cc(-c2ccc(O)cc2)oc2ccc(O)cc12`, the concentration for half-maximal inhibition (IC50) is 30 µg/mL (≈ 118 µM).

`O=c1cc(-c2ccc(O)cc2)oc2cc(O)ccc12` registered a half-maximal inhibitory concentration (IC50) of 43 µg/mL (≈ 169 µM).

`COc1cc(-c2oc3cc(O)cc(O)c3c(=O)c2O)cc(OC)c1O` [SYRINGETIN]: the IC50 was found to be 24 µg/mL (≈ 69.3 µM).

On to `O=c1cc(-c2ccc(O)cc2)oc2cccc(O)c12`, for which the half-inhibitory concentration (IC50) was 4 µg/mL (≈ 15.7 µM). This IC50 lies about 6-fold lower than the previous one.

With `O=c1cc(-c2ccc(OCc3ccccc3)cc2)oc2cc(O)ccc12`, the IC50 came to 664 µg/mL (≈ 1930 µM).

In the case of `O=c1cc(-c2ccccc2)oc2c(O)c(O)ccc12` [7,8-DIHYDROXYFLAVONE], the IC50 was 80 µg/mL (≈ 315 µM). This IC50 is about 8.3-fold lower than that of the compound before.

`O=c1cc(-c2cccc(O)c2)oc2c(O)c(O)ccc12` gave an IC50 of 48 µg/mL (≈ 178 µM).

`O=c1cc(-c2cccc(O)c2)oc2cccc(O)c12`: the half-inhibitory concentration (IC50) was determined as 80 µg/mL (≈ 315 µM).

In the case of `O=c1c(O)c(-c2ccc(O)c(O)c2)oc2cc(O)ccc12` [FISETIN], the IC50 was 4 µg/mL (≈ 14 µM).

Take `O=c1cc(-c2ccc(OCc3ccccc3)cc2)oc2cccc(O)c12`: the IC50 is above 800 µg/mL.

Consider `O=c1cc(-c2cccc(O)c2)oc2ccc(O)cc12`, for which the concentration for half-maximal inhibition (IC50) amounted to 4 µg/mL (≈ 15.7 µM).

Compound `COc1cc(-c2cc(=O)c3cc(O)ccc3o2)cc(OC)c1O` yielded an IC50 of 41 µg/mL (≈ 130 µM).

As to `COc1cc(-c2cc(=O)c3ccc(O)c(O)c3o2)cc(OC)c1O[Si](C)(C)C(C)(C)C`, the concentration for half-maximal inhibition (IC50) was 40 µg/mL (≈ 90 µM).

`COc1cc(-c2cc(=O)c3ccc(O)c(O)c3o2)cc(OC)c1OC`: the concentration for half-maximal inhibition (IC50) was determined as 136 µg/mL (≈ 395 µM).

`COc1cc(-c2cc(=O)c3ccc(OC(C)=O)c(OC(C)=O)c3o2)cc(OC)c1O[Si](C)(C)C(C)(C)C` had an IC50 above 800 µg/mL.

For the compound `COc1cc(-c2cc(=O)c3cc(O)ccc3o2)cc(OC)c1OC`, the 50% inhibitory concentration (IC50) amounted to 20 µg/mL (≈ 60.9 µM).

Turning to `O=c1cc(-c2ccccc2)oc2cc(O)cc(O)c12` [CHRYSIN], the 50% inhibitory concentration (IC50) came to 5 µg/mL (≈ 19.7 µM).

In turn, `CC(C)(C)[Si](C)(C)Oc1ccc(-c2cc(=O)c3ccc(O)cc3o2)cc1` gave an IC50 of 360 µg/mL (≈ 977 µM).

The compound `COc1cc(-c2cc(=O)c3ccc(O)cc3o2)cc(OC)c1O` displayed an IC50 of 400 µg/mL (≈ 1270 µM).

Consider `O=c1cc(-c2ccc(O)cc2)oc2ccccc12`, for which the IC50 came to 120 µg/mL (≈ 504 µM).

As for `COc1cc(-c2cc(=O)c3cc(O)ccc3o2)cc(OC)c1O[Si](C)(C)C(C)(C)C`, the half-inhibitory concentration (IC50) was determined as 160 µg/mL (≈ 373 µM).

Turning to `O=c1c(O)c(-c2ccccc2)oc2cc(O)cc(O)c12` [GALANGIN], the IC50 was determined as 80 µg/mL (≈ 296 µM).

The compound `O=c1c(O)c(-c2cc(O)cc(O)c2)oc2cc(O)cc(O)c12` yielded an IC50 of 30 µg/mL (≈ 99.3 µM).

Consider `O=c1cc(-c2ccc(O)c(O)c2)oc2cc(O)cc(O)c12` [LUTEOLIN], for which the IC50 was 10 µg/mL (≈ 34.9 µM).

Take `COc1cc(-c2cc(=O)c3ccc(OC(C)=O)cc3o2)cc(OC)c1O[Si](C)(C)C(C)(C)C`: the IC50 was above 800 µg/mL.

`O=c1c(O)c(-c2ccc(O)c(O)c2)oc2cc(O)cc(O)c12` [QUERCETIN]: the IC50 turned out to be 4 µg/mL (≈ 13.2 µM).

`COc1cc(-c2cc(=O)c3ccccc3o2)cc(OC)c1O` yielded an IC50 of 7.7 µg/mL (≈ 25.8 µM).

Turning to `COc1cc(-c2cc(=O)c3ccc(O)cc3o2)cc(OC)c1O[Si](C)(C)C(C)(C)C`, the half-maximal inhibitory concentration (IC50) is 656 µg/mL (≈ 1530 µM).

Consider `COc1cc(O)c2c(=O)cc(-c3ccc(O)cc3)oc2c1` [GENKWANIN], for which the half-inhibitory concentration (IC50) turned out to be 80 µg/mL (≈ 281 µM).

Consider `COc1cc(-c2cc(=O)c3ccc(OC(C)=O)cc3o2)cc(OC)c1O`, for which the 50% inhibitory concentration (IC50) is above 800 µg/mL.

For `COc1ccc2oc(-c3cc(OC)c(OC)c(OC)c3)cc(=O)c2c1`, the half-inhibitory concentration (IC50) is above 800 µg/mL.

The compound `CC(C)(C)[Si](C)(C)Oc1ccc(-c2cc(=O)c3cc(O)ccc3o2)cc1` displayed an IC50 of 44 µg/mL (≈ 119 µM).

`O=c1cc(-c2ccc(O)cc2)oc2cc(O)cc(O)c12` [APIGENIN] displayed an IC50 of 4 µg/mL (≈ 14.8 µM).

`O=c1cc(-c2ccccc2)oc2cc(O)ccc12` [7-HYDROXYFLAVONE] returned an IC50 of 80 µg/mL (≈ 336 µM).

For `O=c1cc(-c2cccc(O)c2)oc2cc(O)ccc12`, the IC50 was 10 µg/mL (≈ 39.3 µM). This IC50 lies about 8-fold lower than the previous one.

The values above are taken from ChEMBL document CHEMBL1158989, “Synthesis and evaluation of hydroxylated flavones and related compounds as potential inhibitors of the protein-tyrosine kinase p56lck” (J Nat Prod, 1991).
